From ChEMBL document CHEMBL4346667 (Eur J Med Chem, 2019)
Calls of active or inactive are those of the source. The calls are words filed in the database; no cut-off is given here.

Tests used:
A549 = experiment: Antiproliferative activity against human A549 cells assessed as reduction in cell viability after 48 hrs by MTT assay; assay type: functional, cell-based; conditions: A549, 48 h
Summary of the method: (§1)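 Cells grown at 37 °C, 5% CO2; HeLa, HepG2, H8, HL7702 in RPMI 1640 + 10% fetal calf serum, others in high-glucose DMEM + 10% fetal calf serum. Log-phase cells seeded at 4000-12000/well by doubling time. Attached cells were given 10-fold dilutions, 100 µM to 10 nM (DMSO 0.1% v/v), for 48 h. MTT (2 mg/mL) 4 h, formazan in DMSO, A492. IC50 from triplicate means.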

MRC5 = experiment: Antiproliferative activity against human MRC5 cells assessed as reduction in cell viability after 48 hrs by MTT assay; assay type: functional, cell-based; conditions: MRC5, 48 h; summary of the method: as §1
Tubulin = experiment: Binding affinity to tubulin (unknown origin) assessed as dissociation constant by SPR analysis; assay type: protein-complex assay, Homo sapiens
Summary of the method: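 Tubulin immobilised to about 800 mDeg. Injected at 60 µL/min for 300 s; PBS with 0.5% DMSO as running buffer. Measured at 25 °C, with dilution-corrected peak areas.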

L02 = experiment: Antiproliferative activity against human HL7702 cells assessed as reduction in cell viability after 48 hrs by MTT assay; assay type: functional, cell-based; conditions: L02, 48 h; summary of the method: as §1
HeLa = experiment: Antiproliferative activity against human HeLa cells assessed as reduction in cell viability after 48 hrs by MTT assay; assay type: functional, cell-based; summary of the method: as §1
Tubulin (Sus scrofa) [1] = target: T1, Tubulin (Sus scrofa) (UniProt P02554+P02550); experiment: Inhibition of porcine tubulin assembly assessed as tubulin growth inhibition incubated for 30 min by fluorometric analysis; assay type: protein assay
T1 sequence (P02550 whole entry, looked up): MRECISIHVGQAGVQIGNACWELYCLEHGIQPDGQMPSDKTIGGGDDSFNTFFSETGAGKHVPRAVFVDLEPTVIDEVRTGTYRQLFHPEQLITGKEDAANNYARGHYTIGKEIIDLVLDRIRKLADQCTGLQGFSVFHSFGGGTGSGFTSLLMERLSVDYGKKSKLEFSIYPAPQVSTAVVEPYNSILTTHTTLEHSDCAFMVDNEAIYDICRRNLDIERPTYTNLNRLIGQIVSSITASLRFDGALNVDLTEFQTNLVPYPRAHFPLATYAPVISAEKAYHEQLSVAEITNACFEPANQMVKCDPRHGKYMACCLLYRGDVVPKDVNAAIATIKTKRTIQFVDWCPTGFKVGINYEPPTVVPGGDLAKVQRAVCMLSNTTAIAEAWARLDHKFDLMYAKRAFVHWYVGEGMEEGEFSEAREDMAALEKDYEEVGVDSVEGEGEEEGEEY
T1 sequence (P02554 whole entry, looked up): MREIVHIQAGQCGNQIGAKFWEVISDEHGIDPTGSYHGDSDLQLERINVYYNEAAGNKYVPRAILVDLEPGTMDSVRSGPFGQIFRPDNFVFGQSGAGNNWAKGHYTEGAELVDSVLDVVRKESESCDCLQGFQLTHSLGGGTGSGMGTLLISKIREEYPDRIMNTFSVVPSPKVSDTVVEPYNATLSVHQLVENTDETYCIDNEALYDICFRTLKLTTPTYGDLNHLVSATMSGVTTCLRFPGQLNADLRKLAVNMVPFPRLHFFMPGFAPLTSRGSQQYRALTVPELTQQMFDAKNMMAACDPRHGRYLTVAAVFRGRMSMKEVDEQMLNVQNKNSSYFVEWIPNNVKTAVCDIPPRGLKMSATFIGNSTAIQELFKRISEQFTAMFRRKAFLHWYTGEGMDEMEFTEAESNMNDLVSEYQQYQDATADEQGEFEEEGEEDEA
Summary of the method: (§2)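 This was a centrifugation assay of tubulin assembly. Tubulin was held at 4 °C with 0.9 mM GTP and 6 mM MgCl2, and aggregates were removed at 90000 g for 10 min at 4 °C. Ligands at 0.05–2 µM (1% DMSO) were incubated for 30 min at 37 °C. Supernatants and pellets were diluted 1:5, and tubulin was read fluorometrically (ex 280, em 323) against standards. The 50% inhibitory concentration came from inhibition curves, as the mean of three experiments.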

MCF7 [2] = experiment: Cell cycle arrest in human MCF7 cells assessed as accumulation of cells at G2/M phase at >=250 nM after 24 hrs by propidium iodide double staining based flow cytometric analysis (reference value: 80%); assay type: functional
Summary of the method: (§3)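 Log-phase cells seeded in 6-well plates and, once adhered, treated at 10-1000 nM; incubated in cycles of 6 h on/6 h off up to 48 h. Washed in cold PBS, fixed in 70% ethanol at -20 °C for at least 2 days. Stained with PI (50 µg/mL) 30 min on ice in the dark. 10,000 events on FL2-A vs FL2-W; G1/S/G2/M from DNA modelling. At least three repeats.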

[3] = Binding affinity to alpha/beta tubulin complex (unknown origin); parameters: species or system Homo sapiens
Summary of the method: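 SPR assay: tubulin immobilized up to 800 mDeg (response units). Ligands were diluted two-fold from 80 µM to 2.5 µM in PBS with 0.5% (v/v) DMSO and injected at 60 µL/min for 300 s. Running buffer was PBS with 0.5% DMSO, at 25°C.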

Tubulin (Homo sapiens) [4] = target: T2, Tubulin (Homo sapiens) (UniProt P68371+Q9H4B7+P0DPH7+P68366+Q13509+Q71U36+P04350+Q3ZCM7+P07437+P68363+Q9BQE3+Q6PEY2+Q13885+Q9BVA1+Q9BUF5); experiment: Ratio of Kd for colchicine to Kd for test compound for tubulin (unknown origin) by surface plasmon resonance analysis; assay type: protein-complex assay
Summary of the method: (§4)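 SPR binding to immobilised tubulin (up to 800 mDeg) was measured at 25 °C. Compounds were diluted two-fold from 80 to 2.5 µM in PBS with 0.5% DMSO. They were injected at 60 µL/min for 300 s, with PBS containing 0.5% DMSO as running buffer. Kd values came from the titration data.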

Tubulin (Homo sapiens) [5] = target: T2, Tubulin (Homo sapiens); experiment: Inhibition of tubulin polymerization in human HeLa cells assessed as cellular microtubule disorganization and H3 phosphorylation at 500 nM after 24 hrs by immunofluorescence based confocal microscopy; assay type: cell-based
Summary of the method: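 HeLa cells on glass coverslips were treated for 24 h at 25, 250 or 500 nM. They were fixed in 4% paraformaldehyde for 1 h and permeabilised with 0.2% Triton X-100 for 20 min. Anti-α-tubulin (1:50 in 2% BSA) was applied for 1 h at RT, then Alexa Fluor 488 anti-rabbit IgG (1:500) for 1 h, then DAPI for 20 min. Cells were imaged by fluorescence and confocal microscopy.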

HMEC = experiment: Antiproliferative activity against human HMEC cells assessed as reduction in cell viability after 48 hrs by MTT assay; assay type: functional, cell-based; summary of the method: as §1
HepG2 = experiment: Antiproliferative activity against human HepG2 cells assessed as reduction in cell viability after 48 hrs by MTT assay; assay type: functional, cell-based; conditions: HepG2, 48 h; summary of the method: as §1
Tubulin (Homo sapiens) [6] = target: T2, Tubulin (Homo sapiens); experiment: Ratio of Kd for PTOX to Kd for test compound for tubulin (unknown origin) by surface plasmon resonance analysis; assay type: protein-complex assay; summary of the method: as §4
MCF7 [7] = experiment: Antiproliferative activity against human MCF7 cells assessed as reduction in cell viability after 48 hrs by MTT assay; assay type: functional, cell-based; conditions: MCF7, 48 h; summary of the method: as §1
MCF7 [8] = experiment: Induction of apoptosis in human MCF7 cells at 250 nM after 48 hrs by Annexin V-FITC/propidium iodide staining-based flow cytometric analysis relative to control (reference value: 11.6%); assay type: functional
Summary of the method: (§5)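 MCF7 cells were seeded in 6-well plates and exposed after adhering to graded concentrations for 48 h, in cycles of 6 h on and 6 h off. They were then stained with annexin V (1 µg/mL) and PI (0.5 µg/mL) in Ca2+-enriched binding buffer for 15 min in the dark at room temperature. Flow cytometry recorded 10,000 events, FL1 versus FL2. Apoptosis was taken as early plus late stage, with at least 3 repeats.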

[9] = Antiproliferative activity against human H8 cells assessed as reduction in cell viability after 48 hrs by MTT assay; assay type: functional, cell-based; summary of the method: as §1
Tubulin (Sus scrofa) [10] = target: T1, Tubulin (Sus scrofa); experiment: Inhibition of porcine tubulin assembly assessed as tubulin growth inhibition at 2 uM incubated for 30 min by fluorometric analysis; assay type: protein assay; summary of the method: as §2
MCF7 [11] = experiment: Antitumor activity against human MCF7 cells xenografted in BALB/c nude mouse assessed as inhibition of tumor growth at 40 mg/kg administered for a week; assay type: functional
Summary of the method: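 Male BALB/c nude mice, 4 weeks old, 15-20 g. Log-phase MCF-7 cells in DMEM, 0.1 mL of 1×10^6 cells/mL, injected subcutaneously into the hind leg. Calipers twice weekly; at about 90 mm3, groups of 5. Vehicle was isotonic saline plus 0.005% DMSO. Injected at 40 mg/kg for a week; tumour volume recorded daily.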

MCF7 [12] = experiment: Induction of apoptosis in human MCF7 cells at 50 nM after 48 hrs by Annexin V-FITC/propidium iodide staining-based flow cytometric analysis relative to control (reference value: 11.6%); assay type: functional; summary of the method: as §5
MCF7 [13] = experiment: Induction of apoptosis in human MCF7 cells at 10 nM after 48 hrs by Annexin V-FITC/propidium iodide staining-based flow cytometric analysis relative to control (reference value: 11.6%); assay type: functional; summary of the method: as §5
MCF7 [14] = experiment: Induction of apoptosis in human MCF7 cells at 100 nM after 48 hrs by Annexin V-FITC/propidium iodide staining-based flow cytometric analysis relative to control (reference value: 11.6%); assay type: functional; summary of the method: as §5
MCF7 [15] = experiment: Cell cycle arrest in human MCF7 cells assessed as accumulation of cells at G2/M phase at 250 to 500 nM after 24 hrs by propidium iodide double staining based flow cytometric analysis; assay type: functional; summary of the method: as §3
MCF7 [16] = experiment: Induction of apoptosis in human MCF7 cells at 500 nM after 48 hrs by Annexin V-FITC/propidium iodide staining-based flow cytometric analysis relative to control (reference value: 11.6%); assay type: functional; summary of the method: as §5
Tubulin (Homo sapiens) [17] = target: T2, Tubulin (Homo sapiens); experiment: Inhibition of tubulin polymerization in human HeLa cells assessed as contracted and rounded cells with disordered abnormal spindles and chromosomal misalignment at 500 nM after 24 hrs by immunofluorescence based confocal microscopy; assay type: cell-based
Summary of the method: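 HeLa cells on glass coverslips were treated for 24 h at 25, 250 or 500 nM. They were fixed in 4% paraformaldehyde for 1 h and permeabilised with 0.2% Triton X-100 for 20 min. Cells were imaged by fluorescence and confocal microscopy.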

MCF7 [18] = experiment: Cell cycle arrest in human MCF7 cells assessed as accumulation of cells at G2/M phase at 100 nM after 24 hrs by propidium iodide double staining based flow cytometric analysis; assay type: functional; summary of the method: as §3

| Structure (SMILES) | IC50 (A549) [nM] | IC50 (MRC5) [nM] | Kd (Tubulin) [nM] | IC50 (L02) [nM] | IC50 (HeLa) [nM] | GI50 (Tubulin (Sus scrofa) [1]) [nM] | Ki [3] [nM] | Ratio (Tubulin (Homo sapiens) [4]) | IC50 (HMEC) [nM] | IC50 (HepG2) [nM] | Ratio (Tubulin (Homo sapiens) [6]) | IC50 (MCF7 [7]) [nM] | Activity (MCF7 [8]) | IC50 [9] [nM] | inhibition (Tubulin (Sus scrofa) [10]) [%] | other results |
| --- | --- | --- | --- | --- | --- | --- | --- | --- | --- | --- | --- | --- | --- | --- | --- | --- |
| COc1cc([C@@H]2c3cc4c(cc3[C@@H](Nc3ccc5[nH]ncc5c3)[C@H]3COC(=O)[C@H]23)OCO4)cc(OC)c1OC | 200 | 60800 | 9100 | 50600 | 200 | < 100 | 60 | 2.2 | 81800 | 300 | 2.7 | 200 | 60% | 98400 | 79 | Activity (MCF7 [2]): 45%; inhibition (Tubulin (Homo sapiens) [5]): Active |
| COc1cc([C@@H]2c3cc4c(cc3[C@@H](Nc3ccc5cc[nH]c5c3)[C@H]3COC(=O)[C@H]23)OCO4)cc(OC)c1OC | 80 | 69100 | 8100 | 94600 | 80 | < 100 | 10 | 2.2 | 61600 | 100 | 2.7 | 70 | 92.4 - 93% | 84500 | 88 | inhibition in vivo at 40 mg/kg (MCF7 [11]): 89.6%; Activity (MCF7 [12]): 20.1%; Activity (MCF7 [13]): 10.5%; Activity (MCF7 [14]): 93.5%; Activity (MCF7 [15]): 90%; Activity (MCF7 [16]): 94.9%; inhibition (Tubulin (Homo sapiens) [17]): Active; Activity (MCF7 [18]): 50% |
